Assay outcomes deposited in PubChem BioAssay by several laboratories.
Only some compounds are listed: those with a hit (about 2.4% of all), similar ones and a draw of the others.
HSV augment: HSV replication enhancement. maximum fold increase. AID 1956. actives 0.005% (n = 220,000). HSV replication augmentation in cells, fold increase; in the data active = maximum fold increase above about 1.5; tested in PC3 cells
ROMK mod: modulates human ROMK potassium channel activity; B-score at 10 µM; actives 2% (n = 130,000); Tet-inducible ROMK, thallium flux fluorescence; actives lie on both sides; P48048;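 active = signal ratio slope over the read window, or its plate-corrected B-score, at least 3 SD from the plate mean, either direction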;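 also: B-score of the F/F0 ratio slope over 7 to 12 s after thallium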
Target sequence (P48048 whole entry, looked up): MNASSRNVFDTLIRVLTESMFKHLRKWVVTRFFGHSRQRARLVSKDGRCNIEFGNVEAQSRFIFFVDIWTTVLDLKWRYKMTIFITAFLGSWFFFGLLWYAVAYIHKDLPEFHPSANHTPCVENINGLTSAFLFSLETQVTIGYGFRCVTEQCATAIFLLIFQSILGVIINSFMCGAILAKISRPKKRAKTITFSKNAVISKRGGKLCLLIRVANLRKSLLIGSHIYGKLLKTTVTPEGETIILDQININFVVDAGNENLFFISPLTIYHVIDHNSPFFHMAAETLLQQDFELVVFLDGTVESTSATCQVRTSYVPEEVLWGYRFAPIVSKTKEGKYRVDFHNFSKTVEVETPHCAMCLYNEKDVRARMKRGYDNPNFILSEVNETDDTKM
b-catenin transl: beta-catenin nuclear translocation modulation; HeLa beta-catenin nuclear translocation, immunofluorescence imaging; nuclear translocation activity, % at 5 µM; actives 0.3% (n = 190,000);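 active = nuclear translocation activity above 50% at 5 µM, with a well cell count of 50 or more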;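 also: per-cell ratio of nuclear to cytoplasmic median beta-catenin stain intensity; plate controls were DMSO negative control for no effect and GSK-3 inhibitor IX positive control for full effect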
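System: HeLa cells, endogenous beta-catenin; compound dosing: 5 µM primary single dose, 0.1% DMSO, 0.02–20 µM confirmation series; incubation: 24 h compound exposure at 37°C, 5% CO2; signal: beta-catenin immunofluorescence imaging with DAPI; evaluation: % activation, nuclear-to-cytoplasmic median beta-catenin signal ratio per cell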
MT stabilizer: microtubule stabilization, imaging screen; HeLa tubulin immunostaining HCS, 24 h; share of cells brighter than vehicle mean+2SD; % tubulin-high responders, % at 10 µM; actives 0.83% (n = 200,000);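 active = plate Z-score above 3 for both tubulin-high and condensed-nucleus cell shares, with cell loss under 80%, at 10 µM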;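 also: anti alpha tubulin signal scored within the nucleus-defined area of each cell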
Insulin prom inh: TRM-6 insulin promoter activity inhibition | TRM-6 cells (human fetal islet line), insulin promoter-eGFP reporter, imaging; reporter expression induced with tamoxifen | actives 0.9% (n = 130,000) | inhibition, % at 2 µM | AID 1273;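 active = inhibition above the mean plus 3 SD, with well images judged a real hit on visual review, cut at about 60% in these data, passing the limit was not always enough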
ROMK retest: human ROMK channel modulation, retest confirmation; shares compounds with ROMK mod; ROMK thallium flux, fluorescence ratio; active compounds read low; normalized thallium flux (F/F0 slope) at 10 µM; actives 54% (n = 3,000); AID 1917;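 active = Flux at 10 µM at least 3 SD below or above vehicle control mean in one or both replicates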
Starred values were filed as active, the others as inactive; i = inactive; ? = inconclusive; . = no result given.

SMILES | HSV augment | ROMK mod | b-catenin transl | MT stabilizer | Insulin prom inh | ROMK retest
C/C(=N\NC(=O)c1c(Cl)c(C)nn1C)c1ccc(NC(=O)COc2ccc(Cl)cc2C)cc1 | i | . | -2.6 | 5.4 | . | .
COc1cc(C2C(C#N)=C(N)Oc3cc4c(cc32)OCO4)cc(OC)c1OC (stereo unspecified) | i | 4.71* | 50.9* | 9.5 | -120.5 | 0.0832
Cc1nc2ncccn2c1-c1csc(Nc2ccc(N(C)C)cc2)n1 | i | 7.19* | 36.2 | 12.7 | -42.1 | 0.0932
COc1cccc(CC2(CO)CCCN(Cc3c(C)cc(C)cc3-n3cccn3)C2)c1 (stereo unspecified) | i | -3.65* | -1.4 | 3.8 | . | 0.0549*
COC(=O)C1=C(CCc2ccccc2)NC(=O)NC1c1ccc([N+](=O)[O-])cc1 (stereo unspecified) | i | . | . | . | . | .
Cc1ccc(NS(=O)(=O)c2cc([N+](=O)[O-])ccc2NNC(=S)Nc2cc(C)ccc2C)c(C)c1 | i | . | -0.8 | 7.9 | 7.7 | 0.0639*
CC(C(=O)O)n1c(-c2ccn[nH]2)n[nH]c1=S (stereo unspecified) | i | . | -0.3 | . | . | .
CC(NC(=O)CN(C)Cc1nc2ccccc2c(=O)[nH]1)c1ccccc1 (stereo unspecified) | i | 0.0944 | . | 2.1 | 28.6 | .
Cc1ccc(C(=O)NCCc2ccc(S(N)(=O)=O)cc2)cc1[N+](=O)[O-] | i | . | 0.0 | 3.7 | -42.9 | .
O=C1CCCC(=O)C1=C1SCCCS1 | i | . | -0.8 | 2.1 | 15.2 | .
Cn1c(=O)c2c(SCC(=O)N3CCCc4ccccc43)nc(C3CC3)nc2n(C)c1=O | i | . | -0.7 | 4.5 | . | 0.071
COc1ccc(C(=O)CCN2CCN(c3ccccc3F)CC2)cc1 | i | -10.3* | -3.5 | 4.0 | -25.6 | 0.0771
COC(=O)/C=C1\SC(=NC(=O)c2cccc(Cl)c2)NC1=O | . | . | -1.5 | 1.0 | 11.5 | 0.0515*
COc1cc(C(=O)O)c2c(c1C)OC(=O)c1c(C)cc(O)c(C=O)c1O2 | i | . | . | . | . | .
N#CC1=C(N)C(C#N)(C#N)[C@H](c2ccncc2)[C@H]2CC3(CC=C12)OCCO3 | i | -3.83* | 3.1 | 1.1 | -24.2 | ?
